Results taken from ChEMBL document CHEMBL3797157, “Antifungal Quinoline Alkaloids from Waltheria indica” (J Nat Prod, 2016).
Converted amounts (≈) assume the structure as drawn. The source made the active and inactive calls. The calls are words filed in the database; no cut-off is given here.

How the values were obtained:
Candida albicans [1] = experiment: Antimicrobial activity against Candida albicans CAF2-1 after 24 hrs by two fold serial dilution method; format: functional; settings: CAF2-1, 24 h
How it was run: (§1)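 Broth microdilution per EUCAST. Yeasts diluted to 2 × 10^5 cells/mL in YNB with 2% glucose, pH 4.6. Compound stocks 10 mg/mL in DMSO, twofold serial dilutions, 1% DMSO final. Drug-free and sterility controls included. Incubated 24 h at 34 °C. MIC is the lowest concentration giving OD450 ≤50% of the compound-free culture. For S. cerevisiae, YNB was supplemented with Complete Supplement Mixture.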

Nakaseomyces glabratus = experiment: Antimicrobial activity against Candida glabrata after 24 hrs by two fold serial dilution method; format: functional; how it was run: as §1
Pichia kudriavzevii = experiment: Antimicrobial activity against Candida krusei ATCC 6258 after 24 hrs by two fold serial dilution method; format: functional; settings: ATCC 6258, 24 h; how it was run: as §1
Candida tropicalis = experiment: Antimicrobial activity against Candida tropicalis ATCC 75 after 24 hrs by two fold serial dilution method; format: functional; settings: ATCC 75, 24 h; how it was run: as §1
Candida parapsilosis = experiment: Antimicrobial activity against Candida parapsilosis ATCC 22019 after 24 hrs by two fold serial dilution method; format: functional; settings: Lodderomyces parapsilosis, ATCC 22019, 24 h; how it was run: as §1
Saccharomyces cerevisiae = experiment: Antimicrobial activity against Saccharomyces cerevisiae BY4741 after 24 hrs by two fold serial dilution method; format: functional; settings: BY4741, 24 h; how it was run: as §1
Candida albicans [2] = experiment: Antibiofilm activity against Candida albicans CAF2-1 assessed as reduction in metabolic activity after 48 hrs by XTT assay; format: functional; settings: CAF2-1, 48 h
HeLa = experiment: Cytotoxicity against human HeLa cells after 48 hrs by SRB assay; format: cell-based
How it was run: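 Sulforhodamine B assay in HeLa cells (DMEM + 10% FBS, 37 °C, 5% CO2), seeded at 10^4 cells/well. After 24 h, cells were PBS-washed and exposed to twofold dilutions from 100 μg/mL for 48 h. A day-1 plate was fixed as baseline. OD492 growth = (treated d3 − d1)/(DMSO d3 − d1) × 100. IC50 was obtained by dose–response curve fitting.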

[3] = Selectivity index, ratio of IC50 for human HeLa cells to MIC for Candida albicans CAF2-1
How it was run: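 SI = HeLa IC50 (SRB assay, 48 h) divided by the C. albicans CAF2-1 MIC (YNB pH 4.6, 24 h, 34 °C broth microdilution).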

Escherichia coli = experiment: Antimicrobial activity against Escherichia coli; format: functional
Pseudomonas aeruginosa = experiment: Antimicrobial activity against Pseudomonas aeruginosa; format: functional
Staphylococcus aureus = experiment: Antimicrobial activity against Staphylococcus aureus; format: functional
Candida albicans [4] = experiment: Antimicrobial activity against Candida albicans CAF2-1 assessed as accumulation of dark corpuscles in nucleus at 1 ug/ml after 4 hrs by uranyl acetate/lead citrate staining based transmission electron microscopy; format: functional, organism-based
How it was run: (§2)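 CAF2-1 grown in YNB pH 4.6 at 37 °C for 2 h. Compound (1 mg/mL DMSO stock) then added at 1 or 2 μg/mL. DMSO-treated and untreated controls. Samples taken at 4 and 18 h and pelleted. Prefixed in 3% glutaraldehyde–2% paraformaldehyde in 0.07 M phosphate pH 7, postfixed in 1% OsO4, ethanol-dehydrated and embedded in LR White. 0.08 μm sections stained with uranyl acetate/lead citrate and viewed by TEM.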

Candida albicans [5] = experiment: Antimicrobial activity against Candida albicans CAF2-1 assessed as punctual disruption of nuclear membrane at 2 ug/ml after 4 hrs by uranyl acetate/lead citrate staining based transmission electron microscopy; format: functional, organism-based; how it was run: as §2
Candida albicans [6] = experiment: Antimicrobial activity against Candida albicans CAF2-1 assessed as punctual disruption of nuclear membrane at 1 ug/ml after 4 hrs by uranyl acetate/lead citrate staining based transmission electron microscopy; format: functional, organism-based; how it was run: as §2
Candida albicans [7] = experiment: Antimicrobial activity against Candida albicans CAF2-1 assessed as breakage zones of plasmic membrane at 2 ug/ml after 18 hrs by uranyl acetate/lead citrate staining based transmission electron microscopy; format: functional, organism-based; how it was run: as §2
Candida albicans [8] = experiment: Antimicrobial activity against Candida albicans CAF2-1 assessed as breakage zones of plasmic membrane at 1 ug/ml after 18 hrs by uranyl acetate/lead citrate staining based transmission electron microscopy; format: functional, organism-based; how it was run: as §2
Candida albicans [9] = experiment: Antimicrobial activity against Candida albicans CAF2-1 assessed as cytoplasmic content disorganization at 2 ug/ml after 18 hrs by uranyl acetate/lead citrate staining based transmission electron microscopy; format: functional, organism-based; how it was run: as §2
Candida albicans [10] = experiment: Antimicrobial activity against Candida albicans CAF2-1 assessed as cytoplasmic content disorganization at 1 ug/ml after 18 hrs by uranyl acetate/lead citrate staining based transmission electron microscopy; format: functional, organism-based; how it was run: as §2
Candida albicans [11] = experiment: Antimicrobial activity against Candida albicans CAF2-1 assessed as accumulation of dark corpuscles in nucleus at 2 ug/ml after 4 hrs by uranyl acetate/lead citrate staining based transmission electron microscopy; format: functional, organism-based; how it was run: as §2

Compound	MIC (Candida albicans [1]) [µg/mL]	MIC (Nakaseomyces glabratus) [µg/mL]	MIC (Pichia kudriavzevii) [µg/mL]	MIC (Candida tropicalis) [µg/mL]	MIC (Candida parapsilosis) [µg/mL]	MIC (Saccharomyces cerevisiae) [µg/mL]	MIC (Candida albicans [2]) [µg/mL]	IC50 (HeLa) [µg/mL]	Selectivity Index [3]	MIC (Escherichia coli) [µg/mL]	MIC (Pseudomonas aeruginosa) [µg/mL]	MIC (Staphylococcus aureus) [µg/mL]	Activity (Candida albicans [4])	Activity (Candida albicans [5])	Activity (Candida albicans [6])	Activity (Candida albicans [7])	Activity (Candida albicans [8])	Activity (Candida albicans [9])	Activity (Candida albicans [10])	Activity (Candida albicans [11])
OC(Cn1cncn1)(Cn1cncn1)c1ccc(F)cc1F [FLUCONAZOLE]	0.5 (≈ 1.63 µM)	> 128	32 (≈ 104 µM)	4 (≈ 13.1 µM)	4 (≈ 13.1 µM)	16 (≈ 52.2 µM)	> 256	> 100	>200	–	–	–	–	–	–	–	–	–	–	–
CCCCCCCC[C@H]1CCCc2c1c(=O)c(OC)c(C)n2OC	16 (≈ 47.7 µM)	32 (≈ 95.4 µM)	16 (≈ 47.7 µM)	32 (≈ 95.4 µM)	2 (≈ 5.96 µM)	16 (≈ 47.7 µM)	16 (≈ 47.7 µM)	16.1 (≈ 48 µM)	1	> 32	> 32	> 32	–	–	–	–	–	–	–	–
CCCCCCCC[C@H]1CC[C@@H](OC)c2[nH]c(C)c(OC)c(=O)c21	4 (≈ 11.9 µM)	> 32	> 32	> 32	> 32	> 32	8 (≈ 23.8 µM)	20 (≈ 59.6 µM)	5	> 32	> 32	> 32	Active	Active	Active	Active	Active	Active	Active	Active
CCCCCCCC[C@H]1CCC(=O)c2[nH]c(C)c(OC)c(=O)c21	32 (≈ 100 µM)	> 32	16 (≈ 50.1 µM)	> 32	4 (≈ 12.5 µM)	> 32	16 (≈ 50.1 µM)	23.4 (≈ 73.3 µM)	0.7	> 32	> 32	> 32	–	–	–	–	–	–	–	–
CCCCCCCC[C@@H]1CCCc2c1c(=O)c(OC)c(CO)n2OC	32 (≈ 91 µM)	> 32	> 32	> 32	> 32	> 32	16 (≈ 45.5 µM)	26.6 (≈ 75.7 µM)	0.8	> 32	> 32	> 32	–	–	–	–	–	–	–	–
CCCCCCCC[C@H]1CC[C@@H](O)c2[nH]c(C)c(OC)c(=O)c21	32 (≈ 99.5 µM)	> 32	32 (≈ 99.5 µM)	> 32	> 32	> 32	16 (≈ 49.8 µM)	50 (≈ 156 µM)	1.6	–	–	–	–	–	–	–	–	–	–	–
CCCCCCCC[C@@H]1CCCc2[nH]c(C)c(OC)c(=O)c21	16 (≈ 52.4 µM)	> 32	32 (≈ 105 µM)	> 32	32 (≈ 105 µM)	> 32	32 (≈ 105 µM)	24.7 (≈ 80.9 µM)	1.5	> 32	> 32	> 32	–	–	–	–	–	–	–	–
COc1c(C)n(OC)c2c(c1=O)[C@@H](CCCCCc1ccccc1)CCC2	32 (≈ 86.6 µM)	32 (≈ 86.6 µM)	32 (≈ 86.6 µM)	32 (≈ 86.6 µM)	2 (≈ 5.41 µM)	16 (≈ 43.3 µM)	32 (≈ 86.6 µM)	9.5 (≈ 25.7 µM)	0.3	> 32	> 32	> 32	Active	Active	Active	Active	Active	Active	Active	Active
CCCCCCCCc1ccc(OC)c2[nH]c(C)c(OC)c(=O)c12	8 (≈ 24.1 µM)	> 32	> 32	> 32	> 32	> 32	16 (≈ 48.3 µM)	14.4 (≈ 43.4 µM)	1.8	> 32	> 32	> 32	–	–	–	–	–	–	–	–
COc1c(C)[nH]c2c(c1=O)[C@@H](CCCCCc1ccccc1)CC[C@H]2OC	32 (≈ 86.6 µM)	> 32	> 32	> 32	> 32	> 32	32 (≈ 86.6 µM)	11.9 (≈ 32.2 µM)	0.4	> 32	> 32	> 32	–	–	–	–	–	–	–	–
CCCCCCCC[C@@H]1CCCc2[nH]c(CO)c(OC)c(=O)c21	32 (≈ 99.5 µM)	> 32	32 (≈ 99.5 µM)	> 32	> 32	> 32	16 (≈ 49.8 µM)	24.4 (≈ 75.9 µM)	0.8	–	–	–	–	–	–	–	–	–	–	–
CC[C@H](C)C[C@H](C)CCCCCCCCC(=O)N[C@H]1C[C@@H](O)[C@@H](NCCN)NC(=O)[C@@H]2[C@@H](O)CCN2C(=O)[C@H]([C@H](O)CCN)NC(=O)[C@H]([C@H](O)[C@@H](O)c2ccc(O)cc2)NC(=O)[C@@H]2C[C@@H](O)CN2C(=O)[C@H]([C@@H](C)O)NC1=O [CASPOFUNGIN]	0.3 (≈ 0.274 µM)	0.1 (≈ 0.0915 µM)	0.1 (≈ 0.0915 µM)	0.5 (≈ 0.457 µM)	1 (≈ 0.915 µM)	0.3 (≈ 0.274 µM)	0.1 (≈ 0.0915 µM)	> 100	>400	–	–	–	–	–	–	–	–	–	–	–
